Assay results from ChEMBL document CHEMBL3596093, “Synthesis and antimicrobial evaluation of 5-aryl-1,2,4-triazole-3-thione derivatives containing a rhodanine moiety” (2015).

Columns and labels:
Candida albicans = experiment: Antifungal activity against Candida albicans 7535 after 24 hrs by two-fold serial dilution method; format: functional; details: Candida albicans, 7535, 24 h
Escherichia coli [1] = experiment: Ratio of MBC to MIC for Escherichia coli KCTC 1924; format: functional
In short: (§1)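 The ratio divides MBC by MIC for the same strain. MIC comes from two-fold broth microdilution in Mueller-Hinton broth (about 10^5 CFU/mL, 37 °C, 24 h, absorbance at 630 nm). MBC comes from subculturing 5 µL from clear wells onto Mueller-Hinton agar for another 24 h at 37 °C, taken as the lowest concentration with no colonies.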

Staphylococcus aureus [2] = experiment: Antibacterial activity against Staphylococcus aureus RN4220 after 24 hrs by two-fold serial dilution method; format: functional; details: RN4220, 24 h
In short: (§2)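 Broth microdilution MIC. Bacteria grown to mid-log phase in Mueller-Hinton broth, diluted 1000-fold, about 10^5 CFU/mL. Compounds from DMSO stocks, two-fold serial dilution from a final 64 µg/mL. Incubation at 37 °C for 24 h. Growth read as absorbance at 630 nm on a microplate reader. Run in triplicate.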

Streptococcus mutans [3] = experiment: Antibacterial activity against Streptococcus mutans 3065 after 24 hrs by two-fold serial dilution method; format: functional; details: Streptococcus mutans, 3065, 24 h
In short: (§3)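 Strains grown to mid-log phase in Mueller-Hinton broth, then diluted 1000-fold in the same broth to about 10^5 CFU/mL. Compounds were made up as DMSO stocks and two-fold serially diluted from a final top concentration of 64 µg/mL. Incubation was 37 °C for 24 h. Growth was read as absorbance at 630 nm on a microplate reader. MIC assays were run in triplicate.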

Staphylococcus aureus [4] = experiment: Antibacterial activity against methicillin-resistant Staphylococcus aureus CCARM 3506 after 24 hrs by two-fold serial dilution method; format: functional; details: CCARM 3506, 24 h; in short: as §2
Pseudomonas aeruginosa [5] = experiment: Antibacterial activity against Pseudomonas aeruginosa 2004 after 24 hrs by two-fold serial dilution method; format: functional; details: Pseudomonas aeruginosa, 2004, 24 h; in short: as §3
Staphylococcus aureus [6] = experiment: Antibacterial activity against methicillin-resistant Staphylococcus aureus CCARM 3167 after 24 hrs by two-fold serial dilution method; format: functional; details: CCARM 3167, 24 h; in short: as §2
Escherichia coli [7] = experiment: Antibacterial activity against Escherichia coli KCTC 1924 after 24 hrs by two-fold serial dilution method; format: functional; details: KCTC 1924, 24 h; in short: as §3
Staphylococcus aureus [8] = experiment: Bactericidal activity against methicillin-resistant Staphylococcus aureus CCARM 3506 after 24 hrs by agar plate method; format: functional; details: CCARM 3506, 24 h
In short: (§4)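 5 µL from each well without visible growth plated on fresh Mueller-Hinton agar, then 37 °C for a further 24 h. MBC is the lowest concentration giving no visible colonies. Run in triplicate.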

Pseudomonas aeruginosa [9] = experiment: Antibacterial activity against Pseudomonas aeruginosa 2742 after 24 hrs by two-fold serial dilution method; format: functional; details: Pseudomonas aeruginosa, 2742, 24 h; in short: as §3
Staphylococcus aureus [10] = experiment: Bactericidal activity against Staphylococcus aureus RN4220 after 24 hrs by agar plate method; format: functional; details: RN4220, 24 h
In short: (§5)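 Samples of 5 µL from MIC wells with no visible growth were plated onto fresh Mueller-Hinton agar and incubated a further 24 h at 37 °C. MBC is the lowest concentration giving no visible colony growth on the agar. Assays were run in triplicate.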

Staphylococcus aureus [11] = experiment: Antibacterial activity against quinolone-resistant Staphylococcus aureus CCARM 3505 after 24 hrs by two-fold serial dilution method; format: functional; details: CCARM 3505, 24 h; in short: as §2
Escherichia coli [12] = experiment: Antibacterial activity against Escherichia coli CCARM 1356 after 24 hrs by two-fold serial dilution method; format: functional; details: CCARM 1356, 24 h; in short: as §3
Salmonella typhimurium = experiment: Antibacterial activity against Salmonella typhimurium 2421 after 24 hrs by two-fold serial dilution method; format: functional, Salmonella enterica subsp. enterica serovar Typhimurium; details: Salmonella enterica, 2421, 24 h; in short: as §3
Staphylococcus aureus [13] = experiment: Bactericidal activity against quinolone-resistant Staphylococcus aureus CCARM 3519 after 24 hrs by agar plate method; format: functional; details: CCARM 3519, 24 h; in short: as §4
Streptococcus mutans [14] = experiment: Bactericidal activity against Streptococcus mutans 3065 after 24 hrs by agar plate method; format: functional; details: Streptococcus mutans, 3065, 24 h; in short: as §5
Staphylococcus aureus [15] = experiment: Antibacterial activity against quinolone-resistant Staphylococcus aureus CCARM 3519 after 24 hrs by two-fold serial dilution method; format: functional; details: CCARM 3519, 24 h; in short: as §2
Staphylococcus aureus [16] = experiment: Bactericidal activity against methicillin-resistant Staphylococcus aureus CCARM 3167 after 24 hrs by agar plate method; format: functional; details: CCARM 3167, 24 h; in short: as §4
Escherichia coli [17] = experiment: Bactericidal activity against Escherichia coli KCTC 1924 after 24 hrs by agar plate method; format: functional; details: KCTC 1924, 24 h; in short: as §5
Staphylococcus aureus [18] = experiment: Bactericidal activity against Staphylococcus aureus KCTC 503 after 24 hrs by agar plate method; format: functional; details: KCTC 503, 24 h; in short: as §4
Staphylococcus aureus [19] = experiment: Ratio of MBC to MIC for Staphylococcus aureus KCTC 503; format: functional; in short: as §1
Staphylococcus aureus [20] = experiment: Antibacterial activity against Staphylococcus aureus KCTC 209 after 24 hrs by two-fold serial dilution method; format: functional; details: KCTC 209, 24 h; in short: as §3
Staphylococcus aureus [21] = experiment: Antibacterial activity against Staphylococcus aureus KCTC 503 after 24 hrs by two-fold serial dilution method; format: functional; details: KCTC 503, 24 h; in short: as §3
Staphylococcus aureus [22] = experiment: Bactericidal activity against quinolone-resistant Staphylococcus aureus CCARM 3505 after 24 hrs by agar plate method; format: functional; details: CCARM 3505, 24 h; in short: as §4
Staphylococcus aureus [23] = experiment: Bactericidal activity against Staphylococcus aureus KCTC 209 after 24 hrs by agar plate method; format: functional; details: KCTC 209, 24 h; in short: as §5

O=C(O)[C@H](Cc1ccccc1)N1C(=O)/C(=C/c2ccc(/C=N/n3c(-c4cccc(Br)c4)n[nH]c3=S)cc2)SC1=S
<=4: Ratio (Escherichia coli [1]) | Ratio (Staphylococcus aureus [19])
32 µg/mL: MIC (Staphylococcus aureus [2]) | MIC (Staphylococcus aureus [6]) | MIC (Staphylococcus aureus [15])
64 µg/mL: MIC (Streptococcus mutans [3]) | MIC (Escherichia coli [7]) | MBC (Staphylococcus aureus [8]) | MBC (Escherichia coli [17]) | MIC (Staphylococcus aureus [21])
> 128 µg/mL: MIC (Pseudomonas aeruginosa [5]) | MIC (Pseudomonas aeruginosa [9]) | MIC (Escherichia coli [12]) | MIC (Salmonella typhimurium) | MBC (Streptococcus mutans [14])
128 µg/mL: MBC (Staphylococcus aureus [16]) | MBC (Staphylococcus aureus [18]) | MBC (Staphylococcus aureus [22])
256 µg/mL: MBC (Staphylococcus aureus [10]) | MBC (Staphylococcus aureus [13])
16 µg/mL: MIC (Staphylococcus aureus [4]) | MIC (Staphylococcus aureus [11])
> 64 µg/mL: MIC (Candida albicans) | MIC (Staphylococcus aureus [20])

O=C(O)CN1C(=O)/C(=C/c2ccc(/C=N/n3c(-c4ccccc4Br)n[nH]c3=S)cc2)SC1=S
256 µg/mL: MBC (Staphylococcus aureus [16]) | MBC (Escherichia coli [17])
<=4: Ratio (Escherichia coli [1])
64 µg/mL: MIC (Staphylococcus aureus [2]) | MIC (Staphylococcus aureus [6]) | MIC (Escherichia coli [7]) | MIC (Staphylococcus aureus [15])
> 128 µg/mL: MIC (Pseudomonas aeruginosa [5]) | MIC (Pseudomonas aeruginosa [9]) | MIC (Escherichia coli [12]) | MIC (Salmonella typhimurium)
> 256 µg/mL: MBC (Staphylococcus aureus [10]) | MBC (Staphylococcus aureus [13])
> 64 µg/mL: MIC (Candida albicans) | MIC (Streptococcus mutans [3]) | MIC (Staphylococcus aureus [4]) | MIC (Staphylococcus aureus [11]) | MIC (Staphylococcus aureus [20]) | MIC (Staphylococcus aureus [21])

O=C(O)CN1C(=O)/C(=C/c2ccc(/C=N/n3c(-c4ccc(F)cc4)n[nH]c3=S)cc2)SC1=S
64 µg/mL: MIC (Staphylococcus aureus [2]) | MIC (Staphylococcus aureus [20])
> 128 µg/mL: MIC (Pseudomonas aeruginosa [5]) | MIC (Escherichia coli [7]) | MIC (Pseudomonas aeruginosa [9]) | MIC (Escherichia coli [12]) | MIC (Salmonella typhimurium) | MBC (Staphylococcus aureus [16])
16 µg/mL: MIC (Staphylococcus aureus [6])
> 256 µg/mL: MBC (Staphylococcus aureus [23]) | MBC (Staphylococcus aureus [10]) | MBC (Staphylococcus aureus [13])
32 µg/mL: MIC (Staphylococcus aureus [15])
> 64 µg/mL: MIC (Candida albicans) | MIC (Streptococcus mutans [3]) | MIC (Staphylococcus aureus [4]) | MIC (Staphylococcus aureus [11]) | MIC (Staphylococcus aureus [21])
